In publication PMC8945396 (ACS Nano, 2022):

What was measured:
[1] = system: soybean leaf epidermal and palisade mesophyll cells; assay: Translocation of TAMRA-labeled CPPs after spraying; format: in vivo, Glycine max; details: cv. Enrei; 30, 90, 150 min post spraying; CLSM, 6 ROIs
[2] = system: epidermal cells of tomato leaves; assay: Translocation of TAMRA-labeled CPPs after spraying; format: in vivo, Solanum lycopersicum; details: compared among BP100, dR9, KH9, KAibA; 30, 90, 150 min; 10 ROIs
How it was run: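 Tomato (cv. Micro-Tom) grown in soil with vermiculite at 25 °C, 16/8 h light/dark, 80 μmol photons m–2 s–1, 50% RH for 5–8 weeks; plants with 5–6 expanded leaves. Leaves were water-washed and dried 3–4 h, then sprayed with TAMRA-labeled peptides and lidded. Before imaging, leaves were rinsed 5 × 1 mL water. TAMRA fluorescence intensity was read by confocal microscopy, ex/em 555/580 nm.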

[3] = system: Arabidopsis thaliana leaf upper epidermal and palisade mesophyll cells; assay: Cell penetration and translocation of TAMRA-labeled CPPs after spraying; format: in vivo; details: 0.1 μg/mL sprayed; 30, 90, 150 min post spraying; CLSM, n = 8 ROIs
[4] = system: transgenic tomato leaf cells overexpressing GFP; assay: Transfection of Cy3-labeled pBI221/CPP complexes after spraying; format: in vivo, Solanum lycopersicum; details: as Cy3-labeled pBI221/CPP complex, N/P ratio = 2.0; 2 h post spraying; n = 15 ROIs

(Lys(Aib)Ala)5 [TAMRA-labeled KAibA]
translocation efficiency into the palisade mesophyll of soybean leaves [1]: higher translocation efficiency into the palisade mesophyll than the other CPPs

d-(RRRRRRRRR) [TAMRA-labeled dR9]
translocation efficiency in epidermal cells of tomato leaves [2]: greatest translocation efficiency | penetration efficiency into the palisade mesophyll [3]: higher penetration efficiency into the palisade mesophyll than the other CPPs

KHKHKHKHKHKHKHKHKHKKLFKKILKYL [KH9-BP100]
transfection efficiency of plasmid DNA molecules after spraying [4]: higher transfection efficiency
